Data set [1] has as its system Escherichia coli K-12. As to the kind of experiment: Activity of purified recombinant Escherichia coli K-12 malic enzyme L310R/Q401N mutant at 0.2 mM by UV-vis spectrophotometry in presence of L-malate MnCl2. A digest of the protocol: (§1)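 Screening of malic enzyme mutants with 1,2,3-triazole-containing NAD analogs as cofactor. Each analog was present at 0.2 mM, and the read-out was specific activity.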

The subject of data set [2] is Escherichia coli K-12. Description: Activity of purified recombinant Escherichia coli K-12 malic enzyme L310R/Q401S mutant at 0.2 mM by UV-vis spectrophotometry in presence of L-malate MnCl2. A digest of the protocol: as §1
Data set [3] concerns Escherichia coli K-12. Description: Activity of purified recombinant Escherichia coli K-12 malic enzyme L310R/Q401I mutant at 0.2 mM by UV-vis spectrophotometry in presence of L-malate MnCl2. A digest of the protocol: as §1
Data set [4] deals with Escherichia coli K-12. As to the kind of experiment: Activity of purified recombinant Escherichia coli K-12 malic enzyme L310K/Q401R mutant at 0.2 mM by UV-vis spectrophotometry in presence of L-malate MnCl2. A digest of the protocol: as §1
Data set [5] concerns Escherichia coli K-12. Description: Activity of purified recombinant Escherichia coli K-12 malic enzyme L310R/L404C mutant at 0.2 mM by UV-vis spectrophotometry in presence of L-malate MnCl2. A digest of the protocol: as §1
The subject of data set [6] is Escherichia coli K-12. As to the kind of experiment: Activity of purified recombinant Escherichia coli K-12 malic enzyme L310K/L404S mutant at 0.2 mM by UV-vis spectrophotometry in presence of L-malate MnCl2. A digest of the protocol:
as §1

Data set [7] has as its system Escherichia coli K-12. As to the kind of experiment: Activity of purified recombinant Escherichia coli K-12 malic enzyme L310R/L404N mutant at 0.2 mM by UV-vis spectrophotometry in presence of L-malate MnCl2. A digest of the protocol: as §1
Data set [8] concerns Escherichia coli K-12. Description: Activity of purified recombinant Escherichia coli K-12 malic enzyme L310K/L404S mutant at 0.2 mM by Lineweaver-Burk plot method in presence of L-malate MnCl2.
The test system of data set [9] is Escherichia coli K-12. As to the kind of experiment: Ratio of Kcat to Km for purified recombinant Escherichia coli K-12 malic enzyme L310K/L404S mutant at 0.2 mM by Lineweaver-Burk plot method in presence of L-malate MnCl2.
The subject of data set [10] is Escherichia coli K-12. As to the kind of experiment: Activity of purified recombinant Escherichia coli K-12 malic enzyme L310R/Q401V mutant at 0.2 mM by UV-vis spectrophotometry in presence of L-malate MnCl2. A digest of the protocol:
as §1

Compound in data set [11]: NC(=O)c1ccc[n+]([C@@H]2O[C@H](COP(=O)([O-])OP(=O)(O)OC[C@@H]3O[C@H](n4cnc5c(N)ncnc54)[C@@H](O)[C@H]3O)[C@@H](O)[C@H]2O)c1
Description: (§2) Ratio of Kcat to Km for purified recombinant Escherichia coli K-12 malic enzyme at 0.2 mM by Lineweaver-Burk plot method in presence of L-malate MnCl2.

Compound in data set [12]: NC(=O)c1ccc[n+]([C@@H]2O[C@H](COP(=O)([O-])OP(=O)(O)OC[C@@H]3O[C@H](n4cc(-c5ccccc5)nn4)[C@@H](O)[C@H]3O)[C@@H](O)[C@H]2O)c1
Described as §2.

Compound in data set [13]: NC(=O)c1ccc[n+]([C@@H]2O[C@H](COP(=O)([O-])OP(=O)(O)OC[C@@H]3O[C@H](n4cc(-c5cccc6ccccc56)nn4)[C@@H](O)[C@H]3O)[C@@H](O)[C@H]2O)c1
Described as §2.

Compound in data set [14]: Cc1ccccc1-c1cn([C@H]2O[C@@H](COP(=O)(O)OP(=O)([O-])OC[C@H]3O[C@@H]([n+]4cccc(C(N)=O)c4)[C@H](O)[C@@H]3O)[C@H](O)[C@@H]2O)nn1
The data set is described as §2.

Compound in data set [15]: NC(=O)c1ccc[n+]([C@@H]2O[C@H](COP(=O)([O-])OP(=O)(O)OC[C@@H]3O[C@H](n4cnc5c(N)ncnc54)[C@@H](O)[C@H]3O)[C@@H](O)[C@H]2O)c1
As to the kind of experiment: (§3) Activity of purified recombinant Escherichia coli K-12 malic enzyme at 0.2 mM by Lineweaver-Burk plot method in presence of L-malate MnCl2.

Compound in data set [16]: NC(=O)c1ccc[n+]([C@@H]2O[C@H](COP(=O)([O-])OP(=O)(O)OC[C@@H]3O[C@H](n4cc(-c5ccccc5)nn4)[C@@H](O)[C@H]3O)[C@@H](O)[C@H]2O)c1
The data set is described as §3.

Compound in data set [17]: NC(=O)c1ccc[n+]([C@@H]2O[C@H](COP(=O)([O-])OP(=O)(O)OC[C@@H]3O[C@H](n4cc(-c5cccc6ccccc56)nn4)[C@@H](O)[C@H]3O)[C@@H](O)[C@H]2O)c1
Described as §3.

Compound in data set [18]: Cc1ccccc1-c1cn([C@H]2O[C@@H](COP(=O)(O)OP(=O)([O-])OC[C@H]3O[C@@H]([n+]4cccc(C(N)=O)c4)[C@H](O)[C@@H]3O)[C@H](O)[C@@H]2O)nn1
The description is as §3.

Broadly, the Km is the substrate concentration at which the rate is half of its maximum. What is called kcat is the maximal rate divided by the concentration of active sites. For orientation: kcat/Km means the second-order rate constant that governs catalysis at low substrate concentration.

In the case of `COc1ccc(-c2cn([C@H]3O[C@@H](COP(=O)(O)OP(=O)([O-])OC[C@H]4O[C@@H]([n+]5cccc(C(N)=O)c5)[C@H](O)[C@@H]4O)[C@H](O)[C@@H]3O)nn2)cc1`, the Activity in data set [1] was 0.43 U/mg; in [2], 0.43 U/mg; in [3] it was 0.98 U/mg; in data set [4], 4.3 U/mg; in [5] it was 0.51 U/mg; in [6] it was 1.6 U/mg. For the same molecule, in data set [7], the Activity was determined as 0.51 U/mg.
Consider `Cc1ccccc1-c1cn([C@H]2O[C@@H](COP(=O)(O)OP(=O)([O-])OC[C@H]3O[C@@H]([n+]4cccc(C(N)=O)c4)[C@H](O)[C@@H]3O)[C@H](O)[C@@H]2O)nn1`, for which, in data set [8], the Michaelis-Menten constant (Km) was 1100 µM and the turnover number (kcat) was determined as 86.7 s⁻¹. Besides, the kcat/Km in data set [9] came out at 78800 M⁻¹ s⁻¹.
For `NC(=O)c1ccc[n+]([C@@H]2O[C@H](COP(=O)([O-])OP(=O)(O)OC[C@@H]3O[C@H](n4cc(-c5ccccc5)nn4)[C@@H](O)[C@H]3O)[C@@H](O)[C@H]2O)c1`, in [8], the Michaelis constant (Km) was 2500 µM and the turnover number (kcat) turned out to be 16.4 s⁻¹. For the same molecule, the kcat/Km in [9] is 6700 M⁻¹ s⁻¹.
Turning to `NC(=O)c1ccc[n+]([C@@H]2O[C@H](COP(=O)([O-])OP(=O)(O)OC[C@@H]3O[C@H](n4cnc5c(N)ncnc54)[C@@H](O)[C@H]3O)[C@@H](O)[C@H]2O)c1`, in data set [8], the Km was 4100 µM and the kcat was 33.7 s⁻¹. Also, in data set [9], the kcat/Km was 8200 M⁻¹ s⁻¹.
With `NC(=O)c1ccc[n+]([C@@H]2O[C@H](COP(=O)([O-])OP(=O)(O)OC[C@@H]3O[C@H](n4cc(-c5cccc6ccccc56)nn4)[C@@H](O)[C@H]3O)[C@@H](O)[C@H]2O)c1`, the Km in data set [8] was found to be 1000 µM. Further, the kcat in data set [8] is 68.6 s⁻¹. Moreover, the Activity is 0.32 U/mg in data set [1]; 2.3 U/mg in data set [4]; 0.53 U/mg in [10]; 0.36 U/mg in data set [5]; 10.5 U/mg in [6]; 0.47 U/mg in [7]. The kcat/Km in [9] stood at 68600 M⁻¹ s⁻¹.
As for `NC(=O)c1ccc[n+]([C@@H]2O[C@H](COP(=O)([O-])OP(=O)(O)OC[C@@H]3O[C@H](n4cc(C(=O)O)nn4)[C@@H](O)[C@H]3O)[C@@H](O)[C@H]2O)c1`, the Activity is 2.1 U/mg in data set [4] and 0.17 U/mg in data set [6].

B1: NAD-dependent malic enzyme (Escherichia coli (strain K12)), P26616 (protein)
chain: MEPKTKKQRSLYIPYAGPVLLEFPLLNKGSAFSMEERRNFNLLGLLPEVVETIEEQAERAWIQYQGFKTEIDKHIYLRNIQDTNETLFYRLVNNHLDEMMPVIYTPTVGAACERFSEIYRRSRGVFISYQNRHNMDDILQNVPNHNIKVIVVTDGERILGLGDQGIGGMGIPIGKLSLYTACGGISPAYTLPVVLDVGTNNQQLLNDPLYMGWRNPRITDDEYYEFVDEFIQAVKQRWPDVLLQFEDFAQKNAMPLLNRYRNEICSFNDDIQGTAAVTVGTLIAASRAAGGQLSEKKIVFLGAGSAGCGIAEMIISQTQREGLSEEAARQKVFMVDRFGLLTDKMPNLLPFQTKLVQKRENLSDWDTDSDVLSLLDVVRNVKPDILIGVSGQTGLFTEEIIREMHKHCPRPIVMPLSNPTSRVEATPQDIIAWTEGNALVATGSPFNPVVWKDKIYPIAQCNNAFIFPGIGLGVIASGASRITDEMLMSASETLAQYSPLVLNGEGMVLPELKDIQKVSRAIAFAVGKMAQQQGVAVKTSAEALQQAIDDNFWQAEYRDYRRTSI
On to B1, for which the specificity constant (kcat/Km) in data set [11] is 369000 M⁻¹ s⁻¹; in data set [12] it was 2600 M⁻¹ s⁻¹; in data set [13], 2600 M⁻¹ s⁻¹; in [14], 6300 M⁻¹ s⁻¹. Besides, the Km was 280 µM in data set [15], 2900 µM in [16], 1800 µM in [17] and 1600 µM in data set [18]. Moreover, the turnover number (kcat) came to 103 s⁻¹ in data set [15], 7.5 s⁻¹ in data set [16], 4.6 s⁻¹ in [17] and 10 s⁻¹ in data set [18].

The record behind these values is ChEMBL document CHEMBL3286366, “Identification of malic enzyme mutants depending on 1,2,3-triazole moiety-containing nicotinamide adenine dinucleotide analogs” (Bioorg Med Chem Lett, 2014).
